# Measurements reported in ChEMBL document CHEMBL5046307 (ACS Med Chem Lett, 2022).
# How the values were obtained:
# [1] = Efflux ratio of apparent permeability across basolateral to apical side over apical to basolateral side in human Caco2 cells at 2 uM incubated for 2 hrs by LC-MS/MS analysis; settings: Caco-2
# [2] = Inhibition of mouse electron transport chain complex 1 assessed as reduction in cellular ATP measured after 24 hrs by celltiter-glo assay
# Cytochrome P450 1A2 = molecular target: T1, Cytochrome P450 1A2 (Homo sapiens, UniProt P05177); experiment: Inhibition of CYP1A2 in human liver microsomes using phenacetin as substrate by LC-MS/MS analysis
# T1 sequence (P05177 whole entry): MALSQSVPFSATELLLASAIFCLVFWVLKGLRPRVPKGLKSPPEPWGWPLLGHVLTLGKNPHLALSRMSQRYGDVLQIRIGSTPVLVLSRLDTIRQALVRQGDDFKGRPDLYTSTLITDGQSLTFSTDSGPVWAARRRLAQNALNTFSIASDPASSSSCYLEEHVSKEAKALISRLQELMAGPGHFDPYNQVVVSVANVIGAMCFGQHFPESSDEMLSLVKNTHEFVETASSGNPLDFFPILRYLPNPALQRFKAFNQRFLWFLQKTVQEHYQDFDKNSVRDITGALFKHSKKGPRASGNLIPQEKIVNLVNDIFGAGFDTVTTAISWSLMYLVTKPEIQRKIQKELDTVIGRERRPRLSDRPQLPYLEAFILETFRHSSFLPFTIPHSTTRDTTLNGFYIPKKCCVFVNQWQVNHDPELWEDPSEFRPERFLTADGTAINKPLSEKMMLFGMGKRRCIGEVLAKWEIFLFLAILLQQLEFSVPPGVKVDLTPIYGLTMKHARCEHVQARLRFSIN
# [3] = AUC in Wistar rat plasma at 0.8 mg/kg, po by LC-MS/MS analysis; format: ADME, organism-based; design: dose 0.8 mg/kg; settings: in vivo
# [4] = Plasma protein binding in mouse assessed as fraction unbound incubated for 6 to 8 hrs by LC-MS/MS analysis; format: ADME, cell-free; settings: time 6-8 hrs
# [5] = Inhibition of human electron transport chain complex 1 in human NCI-H1299 cells assessed as reduction in cellular ATP level measured after 24 hrs by CellTiter-Glo assay; format: cell-based; settings: Homo sapiens, NCI-H1299, 24 h
# How it was run: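 ATP-dependent luciferase luminescence read in H1299 cells, first without (M1) and then after adding the complex II substrate succinate (M2), to separate complex I block from downstream respiratory-chain inhibition or uncoupling.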
# [6] = Clearance in male Wistar rat blood at 0.4 mg/kg, iv by LC-MS/MS analysis
# [7] = Half life in Wistar rat plasma at 0.4 mg/kg, iv by LC-MS/MS analysis; format: ADME, organism-based
# [8] = Solubility of the compound at pH 6.5; settings: buffer
# [9] = Inhibition of dog electron transport chain complex 1 assessed as reduction in cellular ATP measured after 24 hrs by celltiter-glo assay; settings: Canis lupus familiaris
# [10] = Lipophilicity, logD of compound; settings: octanol/water
# Cytochrome P450 3A4 = Cytochrome P450 3A4 (Homo sapiens, UniProt P08684); experiment: Inhibition of CYP3A4 in human liver microsomes using midazolam as substrate by LC-MS/MS analysis
# Cytochrome P450 2D6 = Cytochrome P450 2D6 (Homo sapiens, UniProt P10635); experiment: Inhibition of CYP2D6 in human liver microsomes using dextromethorphan as substrate by LC-MS/MS analysis
# [11] = molecular target: T2, Nuclear receptor subfamily 1 group I member 2 (Homo sapiens, UniProt O75469); experiment: Transactivation of PXR (unknown origin) expressed in human DPX2 cells co-expressing luciferase gene under control of CYP3A4 promoter assessed as increase in luciferase activity incubated for 24 hrs by luminescence based analysis; settings: dpx2, 24 h
# T2 sequence (O75469 whole entry): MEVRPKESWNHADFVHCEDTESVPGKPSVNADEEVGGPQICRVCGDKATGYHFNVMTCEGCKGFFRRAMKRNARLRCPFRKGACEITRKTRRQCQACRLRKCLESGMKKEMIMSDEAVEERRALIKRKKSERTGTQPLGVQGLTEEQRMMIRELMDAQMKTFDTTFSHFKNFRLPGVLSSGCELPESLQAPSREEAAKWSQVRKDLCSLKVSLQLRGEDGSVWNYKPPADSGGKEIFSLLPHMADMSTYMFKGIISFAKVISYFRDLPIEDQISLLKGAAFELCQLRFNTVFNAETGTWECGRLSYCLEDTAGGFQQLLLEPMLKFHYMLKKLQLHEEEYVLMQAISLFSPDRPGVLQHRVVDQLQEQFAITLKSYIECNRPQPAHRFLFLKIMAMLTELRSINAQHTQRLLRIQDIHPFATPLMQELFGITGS
# Cytochrome P450 2C8 = molecular target: T3, Cytochrome P450 2C8 (Homo sapiens, UniProt P10632); experiment: Inhibition of CYP2C8 in human liver microsomes using amodiaquine as substrate by LC-MS/MS analysis
# T3 sequence (P10632 whole entry): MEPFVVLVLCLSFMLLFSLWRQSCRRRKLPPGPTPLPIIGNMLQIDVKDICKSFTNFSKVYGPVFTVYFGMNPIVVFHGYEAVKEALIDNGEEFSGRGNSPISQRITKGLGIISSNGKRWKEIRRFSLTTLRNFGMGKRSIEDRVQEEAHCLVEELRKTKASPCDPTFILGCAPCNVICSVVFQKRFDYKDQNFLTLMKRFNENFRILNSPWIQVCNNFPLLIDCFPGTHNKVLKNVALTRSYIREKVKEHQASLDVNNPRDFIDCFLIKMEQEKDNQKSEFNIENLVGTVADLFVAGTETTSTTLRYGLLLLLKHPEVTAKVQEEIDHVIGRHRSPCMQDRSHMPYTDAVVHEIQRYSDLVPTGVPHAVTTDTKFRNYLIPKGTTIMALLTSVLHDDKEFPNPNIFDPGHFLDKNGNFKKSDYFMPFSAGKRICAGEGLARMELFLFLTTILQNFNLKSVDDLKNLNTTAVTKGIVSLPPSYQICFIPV
# [12] = molecular target: Voltage-gated inwardly rectifying potassium channel KCNH2 (Homo sapiens, UniProt Q12809); experiment: Inhibition of human ERG by patch-clamp assay
# [13] = Oral bioavailability in Wistar rat plasma at 0.8 mg/kg by LC-MS/MS analysis; format: ADME, organism-based
# [14] = Metabolic stability in rat hepatocyte assessed as maximum bioavailability measured up to 90 mins by LC-MS/MS analysis; format: ADME; settings: rat hepatocytes, read-out: Fmax
# Cytochrome P450 2C9 = Cytochrome P450 2C9 (Homo sapiens, UniProt P11712); experiment: Inhibition of CYP2C9 in human liver microsomes using diclofenac as substrate by LC-MS/MS analysis
# [15] = Volume of distribution at steady state in Wistar rat plasma at 0.4 mg/kg, iv by LC-MS/MS analysis; format: ADME, organism-based; settings: read-out: Vdss
# [16] = Apparent permeability across apical to basolateral side in human Caco2 cells assessed as drug recovery at 2 uM and measured for 2 hrs by LC-MS/MS analysis; settings: Caco-2
# [17] = Inhibition of rat electron transport chain complex 1 assessed as reduction in cellular ATP measured after 24 hrs by celltiter-glo assay
# Cytochrome P450 2C9, sequence (P11712 whole entry): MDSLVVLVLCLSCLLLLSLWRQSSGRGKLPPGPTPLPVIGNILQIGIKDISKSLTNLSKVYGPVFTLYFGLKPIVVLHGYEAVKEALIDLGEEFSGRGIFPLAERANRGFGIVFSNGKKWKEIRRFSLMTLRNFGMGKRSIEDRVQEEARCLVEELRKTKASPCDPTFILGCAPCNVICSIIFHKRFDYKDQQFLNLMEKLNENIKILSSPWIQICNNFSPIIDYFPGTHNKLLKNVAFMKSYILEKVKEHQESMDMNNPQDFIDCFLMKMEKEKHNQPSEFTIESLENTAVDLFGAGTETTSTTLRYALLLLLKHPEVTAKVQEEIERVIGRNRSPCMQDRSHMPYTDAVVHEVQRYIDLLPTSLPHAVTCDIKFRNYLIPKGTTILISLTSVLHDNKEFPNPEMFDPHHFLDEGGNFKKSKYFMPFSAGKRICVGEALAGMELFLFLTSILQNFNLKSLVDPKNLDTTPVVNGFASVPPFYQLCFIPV
# Voltage-gated inwardly rectifying potassium channel KCNH2, sequence (Q12809 whole entry): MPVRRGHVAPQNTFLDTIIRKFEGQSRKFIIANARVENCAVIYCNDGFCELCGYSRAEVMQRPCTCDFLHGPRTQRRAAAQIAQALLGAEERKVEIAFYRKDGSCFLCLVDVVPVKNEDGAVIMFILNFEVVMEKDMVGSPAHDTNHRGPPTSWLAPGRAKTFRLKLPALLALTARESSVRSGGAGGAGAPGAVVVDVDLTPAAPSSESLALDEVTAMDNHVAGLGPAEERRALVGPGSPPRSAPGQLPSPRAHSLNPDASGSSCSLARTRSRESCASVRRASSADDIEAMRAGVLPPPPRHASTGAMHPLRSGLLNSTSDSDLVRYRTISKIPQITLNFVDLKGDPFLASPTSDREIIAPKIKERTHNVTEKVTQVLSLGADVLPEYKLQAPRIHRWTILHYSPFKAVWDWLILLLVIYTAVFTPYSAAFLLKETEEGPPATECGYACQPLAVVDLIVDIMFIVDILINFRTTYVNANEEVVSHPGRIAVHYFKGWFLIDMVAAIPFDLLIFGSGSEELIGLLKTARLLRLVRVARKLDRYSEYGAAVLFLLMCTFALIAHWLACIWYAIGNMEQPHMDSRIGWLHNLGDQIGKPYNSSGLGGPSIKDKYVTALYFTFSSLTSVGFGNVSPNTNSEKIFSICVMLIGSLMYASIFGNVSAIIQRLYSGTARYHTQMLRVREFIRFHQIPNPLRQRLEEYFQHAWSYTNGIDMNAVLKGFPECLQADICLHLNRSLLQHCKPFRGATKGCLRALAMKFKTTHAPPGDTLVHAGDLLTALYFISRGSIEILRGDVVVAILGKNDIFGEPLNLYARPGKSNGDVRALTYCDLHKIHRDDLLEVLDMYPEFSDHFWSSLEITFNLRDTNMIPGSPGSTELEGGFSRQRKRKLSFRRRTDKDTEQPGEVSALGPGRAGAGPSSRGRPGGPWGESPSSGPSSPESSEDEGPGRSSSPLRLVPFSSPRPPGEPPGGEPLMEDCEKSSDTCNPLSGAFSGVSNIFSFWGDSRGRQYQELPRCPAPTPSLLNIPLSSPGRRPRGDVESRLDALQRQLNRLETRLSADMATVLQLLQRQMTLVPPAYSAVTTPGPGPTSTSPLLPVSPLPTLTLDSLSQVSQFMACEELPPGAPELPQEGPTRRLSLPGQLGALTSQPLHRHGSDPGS
# Cytochrome P450 2D6, sequence (P10635 whole entry): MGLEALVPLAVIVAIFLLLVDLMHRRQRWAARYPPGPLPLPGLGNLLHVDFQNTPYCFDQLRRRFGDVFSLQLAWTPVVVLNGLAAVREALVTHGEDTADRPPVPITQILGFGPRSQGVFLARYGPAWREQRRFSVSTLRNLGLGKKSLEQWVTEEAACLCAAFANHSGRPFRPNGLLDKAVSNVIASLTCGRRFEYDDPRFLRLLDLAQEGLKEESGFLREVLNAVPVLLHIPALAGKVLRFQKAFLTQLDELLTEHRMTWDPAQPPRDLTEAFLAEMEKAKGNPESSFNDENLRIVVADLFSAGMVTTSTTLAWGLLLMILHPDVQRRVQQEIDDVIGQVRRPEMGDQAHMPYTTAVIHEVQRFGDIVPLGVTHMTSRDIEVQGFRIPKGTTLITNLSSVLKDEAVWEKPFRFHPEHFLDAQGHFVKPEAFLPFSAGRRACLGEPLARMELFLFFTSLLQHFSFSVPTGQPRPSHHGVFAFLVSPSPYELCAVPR
# Cytochrome P450 3A4, sequence (P08684 whole entry): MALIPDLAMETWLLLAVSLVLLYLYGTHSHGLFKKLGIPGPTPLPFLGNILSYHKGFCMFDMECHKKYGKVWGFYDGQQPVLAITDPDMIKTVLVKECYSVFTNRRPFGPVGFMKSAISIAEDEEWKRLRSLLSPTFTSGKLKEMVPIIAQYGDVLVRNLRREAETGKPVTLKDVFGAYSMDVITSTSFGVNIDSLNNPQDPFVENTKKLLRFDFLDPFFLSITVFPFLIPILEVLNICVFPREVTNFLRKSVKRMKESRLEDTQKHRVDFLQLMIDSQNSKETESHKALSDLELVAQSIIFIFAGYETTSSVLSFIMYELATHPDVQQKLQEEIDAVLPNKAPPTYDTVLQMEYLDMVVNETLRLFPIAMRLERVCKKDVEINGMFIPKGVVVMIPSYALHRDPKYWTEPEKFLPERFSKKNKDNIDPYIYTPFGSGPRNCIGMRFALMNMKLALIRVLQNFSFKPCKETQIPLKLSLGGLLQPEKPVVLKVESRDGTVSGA
structure (smiles),measurement,setting,value
c1ccc2oc(-c3csc(C4CCN(Cc5nc6ncccc6[nH]5)CC4)n3)cc2c1,"efflux ratio at 2 h, 2 µM",[1],0.44
same,IC50,[2],0.038 µM
same,IC50,Cytochrome P450 1A2,> 20 µM
same,AUC,[3],3.1 kg·h/L
same,Fu,[4],0.43%
same,IC50,[5],0.079 µM
same,clearance,[6],6.67 mL/min/kg
same,half-life,[7],6.2 h
same,solubility,[8],1.6 µg/mL
same,IC50,[9],0.047 µM
same,logD,[10],2.8
same,IC50,Cytochrome P450 3A4,> 20 µM
same,IC50,Cytochrome P450 2D6,> 20 µM
same,MEC,[11],> 50 µM
same,IC50,Cytochrome P450 2C8,7.8 µM
same,IC50,[12],3 µM
same,bioavailability,[13],76%
same,Fh at 1.5 h,[14],81%
same,IC50,Cytochrome P450 2C9,15 µM
same,Vd,[15],2.2 L/kg
same,"Papp A→B at 2 h, 2 µM",[16],9.2 ×10⁻⁶ cm/s
same,IC50,[17],0.027 µM
